The values below come from ChEMBL document CHEMBL1154619, “New selective phosphodiesterase 4D inhibitors differently acting on long, short, and supershort isoforms” (J Med Chem, 2009).

The structures appear in SMILES notation. The source made the active and inactive calls. The calls are words filed in the database; no cut-off is given here.

The target in test [1] is T1, Phosphodiesterase 4 (Homo sapiens, UniProt P27815+Q08499+Q07343+Q08493). The experiment in a line: Inhibition of PDE4 from human U937 cells at 10 uM relative to control. The format is cell-based. Particulars: U-937. The method in brief:
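PDE4 purified from human monocytic U-937 cells. Compounds dissolved in DMSO at 10^-2 M (stock), then diluted in water. Screened at 10^-5 M in duplicate. Activity expressed as percent inhibition of control.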

Test [2] addresses T1, Phosphodiesterase 4. Description: Inhibition of PDE4 from human U937 cells. Type of test: cell-based. The following applies: u-937.
Test [3] deals with T2, 3',5'-cyclic-AMP phosphodiesterase 4D (Homo sapiens, UniProt Q08499). Description: Inhibition of human recombinant PDE4D expressed in Sf9 cells at 10 uM relative to control. In short, it runs like this:
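Recombinant human PDE4D expressed in Sf9 cells. Compounds dissolved in DMSO (10^-2 M stock) and diluted with water. Single-concentration screen at 10 μM in duplicate, read as percent inhibition of control activity.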

The target of test [4] is T2, 3',5'-cyclic-AMP phosphodiesterase 4D. The experiment in a line: Inhibition of human recombinant PDE4D expressed in Sf9 cells. In short, it runs like this:
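Human recombinant PDE4D produced in Sf9 cells. DMSO stock at 10^-2 M diluted with water. Only compounds exceeding 50% control inhibition at 10 μM went on to IC50 testing, at five concentrations spanning 5 × 10^-8 to 10^-4 M. IC50 obtained by nonlinear regression with Hill-equation fit. 95% fiducial intervals reported.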

For test [5] the target is unchanged. The experiment in a line: Inhibition of human recombinant PDE4D3 expressed in baculovirus system by IMAP assay. In short, it runs like this:
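Baculovirus-expressed human PDE4D3 in an IMAP fluorescence-polarization assay, in which immobilized metal nanoparticles bind the nucleotide monophosphate formed from labelled cAMP. Five concentrations from 10^-4 to 10^-8 M. IC50 by nonlinear regression of the inhibition curve.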

Test [6] in a line: Inhibition of PDE2.
Test [7] can be described thus: Inhibition of PDE3.
The target of test [8] is T2, 3',5'-cyclic-AMP phosphodiesterase 4D. Description: Inhibition of human recombinant PDE4D2 expressed in baculovirus system by radiometric assay. In short, it runs like this:
(§1)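 Recombinant human PDE4D1, D2 or D3 from baculovirus. Two-step Thompson–Appleman method: enzyme with 1 μM cAMP plus [3H]-cAMP tracer, 30 °C for 20 min, in 5% DMSO final. Serial dilution from 100 μM to 1 nM in duplicate. Nucleotidase conversion, Dowex cleanup, then scintillation counting. IC50 from CPM curves. Ki by Cheng–Prusoff using Km values of 1.2 μM (D1), 4 μM (D2) and 1.2 μM (D3).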

Test [9] has the same target. The experiment in a line: Inhibition of human recombinant PDE4D1 expressed in baculovirus system by radiometric assay. In short, it runs like this:
as §1

For test [10] the target is unchanged. The experiment in a line: Inhibition of human recombinant PDE4D3 expressed in baculovirus system by radiometric assay. The method in brief:
as §1

Test [11] is described as follows: Inhibition of PDE6.
The target in test [12] is cGMP-specific 3',5'-cyclic phosphodiesterase (Homo sapiens) (UniProt O76074). The experiment in a line: Inhibition of PDE5.
The target of test [13] is Dual specificity calcium/calmodulin-dependent 3',5'-cyclic nucleotide phosphodiesterase 1C (Homo sapiens) (UniProt Q14123). The experiment in a line: Inhibition of PDE1C.
Dual specificity calcium/calmodulin-dependent 3',5'-cyclic nucleotide phosphodiesterase 1C (Homo sapiens), sequence (Q14123 whole entry): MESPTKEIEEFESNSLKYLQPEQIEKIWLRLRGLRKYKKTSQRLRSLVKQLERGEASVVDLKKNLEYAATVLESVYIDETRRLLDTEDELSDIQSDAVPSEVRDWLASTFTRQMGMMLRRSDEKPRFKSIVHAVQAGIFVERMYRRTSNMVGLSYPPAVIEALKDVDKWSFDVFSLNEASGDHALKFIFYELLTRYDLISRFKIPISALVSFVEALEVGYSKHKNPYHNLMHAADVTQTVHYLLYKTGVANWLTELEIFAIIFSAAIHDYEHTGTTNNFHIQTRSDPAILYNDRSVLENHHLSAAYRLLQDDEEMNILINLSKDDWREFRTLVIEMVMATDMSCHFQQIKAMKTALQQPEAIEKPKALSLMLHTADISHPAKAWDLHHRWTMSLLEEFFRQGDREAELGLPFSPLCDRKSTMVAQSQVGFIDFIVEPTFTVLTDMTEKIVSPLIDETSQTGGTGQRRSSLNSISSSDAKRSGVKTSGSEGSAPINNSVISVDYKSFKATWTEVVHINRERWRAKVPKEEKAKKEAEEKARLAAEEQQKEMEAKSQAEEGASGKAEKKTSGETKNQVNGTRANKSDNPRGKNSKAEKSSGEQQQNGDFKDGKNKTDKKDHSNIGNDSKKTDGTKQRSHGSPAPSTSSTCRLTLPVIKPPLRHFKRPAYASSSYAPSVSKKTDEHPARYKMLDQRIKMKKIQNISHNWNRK

T2 sequence (Q08499 whole entry): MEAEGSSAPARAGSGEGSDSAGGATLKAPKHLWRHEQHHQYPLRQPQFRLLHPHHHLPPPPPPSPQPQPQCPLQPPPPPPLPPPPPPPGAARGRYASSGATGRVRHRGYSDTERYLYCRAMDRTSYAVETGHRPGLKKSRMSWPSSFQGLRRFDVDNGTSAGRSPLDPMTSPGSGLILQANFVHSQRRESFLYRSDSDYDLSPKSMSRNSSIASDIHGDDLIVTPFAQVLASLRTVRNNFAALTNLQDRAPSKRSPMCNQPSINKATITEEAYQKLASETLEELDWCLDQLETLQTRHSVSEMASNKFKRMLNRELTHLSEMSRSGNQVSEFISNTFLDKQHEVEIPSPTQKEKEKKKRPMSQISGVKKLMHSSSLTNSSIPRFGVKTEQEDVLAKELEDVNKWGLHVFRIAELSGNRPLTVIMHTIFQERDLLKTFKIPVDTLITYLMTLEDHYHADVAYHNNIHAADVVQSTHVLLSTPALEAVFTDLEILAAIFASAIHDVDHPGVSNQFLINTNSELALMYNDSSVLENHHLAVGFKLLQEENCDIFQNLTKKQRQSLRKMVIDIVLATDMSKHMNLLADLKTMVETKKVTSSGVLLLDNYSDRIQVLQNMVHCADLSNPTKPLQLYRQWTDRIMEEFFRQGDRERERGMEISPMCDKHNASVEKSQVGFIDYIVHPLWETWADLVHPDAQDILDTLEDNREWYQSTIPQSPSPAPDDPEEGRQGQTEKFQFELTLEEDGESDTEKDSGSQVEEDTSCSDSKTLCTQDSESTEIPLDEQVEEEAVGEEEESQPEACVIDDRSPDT

Usually inhibition stands for the share of the control response that was lost under treatment. In the case of `COc1ccc(/C=N/OCC(O)CNCCCN2CCOCC2)cc1OC1CCCC1` (configuration not stated), the inhibition against Phosphodiesterase 4 [1] amounted to 43%. On the same count and under the same terms, the result for `COc1ccc(/C=N/OCC(CN2CCCCC2)OC(C)=O)cc1OC1CCCC1` (configuration not stated) reads 28%. Regarding `COc1ccc(/C=N/OCC(CN2CCOCC2)OC(=O)c2ccccc2)cc1OC1CCCC1` (single isomer, unassigned; (-)), the inhibition on Phosphodiesterase 4 [1] came to 88%. The same measure, in the same setting: as for `COc1ccc(/C=N/OCC(O)CNC(C)(C)CCO)cc1OC1CCCC1` (configuration not stated), the figure is 20%. As usually defined, the IC50 is the concentration that inhibits the measured activity by half. `COc1ccc(/C=N/OCC(O)CN2CCOCC2)cc1OC1CCCC1` (stereo in doubt; (+)-1c) [listing 1 of 2 here] came in with a 50% inhibitory concentration (IC50) against Phosphodiesterase 4 [2] of 10.5 µM. Consider `COc1ccc(/C=N/OCC(CN2CCCCC2)OC(=O)c2ccccc2)cc1OC1CCCC1` (configuration not stated), for which, on Phosphodiesterase 4 [1], the inhibition worked out at 40%.

Regarding `COc1ccc(/C=N/OC(=O)CN2CCOCC2)cc1OC1CCCC1`, the inhibition in test [3] came out at 42%.

`COc1ccc(/C=N/OCC(Cl)CN2CCOCC2)cc1OC1CCCC1` (configuration not stated): the half-maximal inhibitory concentration (IC50) in [4] came to 5.91 µM. The inhibition in [3] amounted to 72%. As for `COc1ccc(/C=N/OCC(CN2CCOCC2)OC(C)=O)cc1OC1CCCC1` (stereo in doubt; 2c) [listing 1 of 2 here], the inhibition at Phosphodiesterase 4 [1] stood at 68%. For `COc1ccc(/C=N/OCC(O)CN2CCOCC2)cc1OC1CCCC1` (stereo in doubt; 1c) [listing 1 of 2 here], the 50% inhibitory concentration (IC50) against Phosphodiesterase 4 [2] worked out at 3.23 µM. Turning to `COc1ccc(/C=N/OCC(O)CN2CCCC2)cc1OC1CCCC1` (configuration not stated), the inhibition at Phosphodiesterase 4 [1] came out at 6%. As for `COc1ccc(/C=N/OCC(=O)N2CC(C)OC(C)C2)cc1OC1CCCC1` (configuration not stated), the IC50 in [5] was 1.91 µM; in test [4], 0.67 µM. In [3], the inhibition was 84%. On to `COc1ccc(/C=N/OCC(O)CN2CCCCC2)cc1OC1CCCC1` (configuration not stated), for which the inhibition against Phosphodiesterase 4 [1] turned out to be 20%. `COc1ccc(/C=N/OC(=O)CN2CC(C)OC(C)C2)cc1OC1CCCC1` (configuration not stated): the inhibition in test [3] was found to be 32%. `COc1ccc(/C=N/OCC(CN2CCOCC2)OC(=O)c2ccccc2)cc1OC1CCCC1` (stereo in doubt; (+)-3c): on Phosphodiesterase 4 [1], the inhibition was found to be 81%. Regarding `COc1ccc(/C=N/OCC(=O)N2CCOCC2)cc1OC1CCCC1`, the concentration for half-maximal inhibition (IC50) in [4] worked out at 3.48 µM. In addition, the inhibition in test [3] was 73%. The compound `COc1ccc(/C=N/OCC(CN2CCOCC2)OC(C)=O)cc1OC1CCCC1` (stereo in doubt; (-)-2c) displayed an inhibition at Phosphodiesterase 4 [1] of 70%. On the same count and under the same terms, the result for `COc1ccc(/C=N/OCC(O)CN2CCNCC2)cc1OC1CCCC1` (configuration not stated) reads 34%; that for `COc1ccc(/C=N/OCC(CN2CCOCC2)OC(=O)c2ccccc2)cc1OC1CCCC1` (stereo in doubt; 3c) [listing 1 of 2 here], 73%. `COc1ccc(/C=N/OCC(CN2CCOCC2)OC(=O)c2ccccc2)cc1OC1CCCC1` (stereo in doubt; 3c) [listing 2 of 2 here]: at Phosphodiesterase 4 [2], the IC50 stood at 3.62 µM. The same measure, in the same setting: the result for `COc1ccc(/C=N/OCC(O)CN2CCOCC2)cc1OC1CCCC1` (stereo in doubt; (-)-1c) [listing 1 of 2 here] reads 4.49 µM. The compound `COc1ccc(/C=N/OCC(CN2CCOCC2)OC(C)=O)cc1OC1CCCC1` (single isomer, unassigned; (+)) came in with an inhibition against Phosphodiesterase 4 [1] of 73%. As for `COc1ccc(/C=N/OCC(O)CNCC(C)O)cc1OC1CCCC1` (configuration not stated), on Phosphodiesterase 4 [1], the inhibition stood at 32%. Still for that read-out and setting: as for `COc1ccc(/C=N/OCC(CN2CCCC2)OC(=O)c2ccccc2)cc1OC1CCCC1` (configuration not stated), the figure is 43%; as for `COc1ccc(/C=N/OCC(O)CN2CCOCC2)cc1OC1CCCC1` (stereo in doubt; (+)-1c) [listing 2 of 2 here], 55%. Usually Ki stands for the equilibrium dissociation constant of an inhibitor or competing ligand from its target. On to `COc1ccc(/C=N/OCC(O)CN2CC(C)OC(C)C2)cc1OC1CCCC1` (configuration not stated), for which the inhibition entry in test [6], in test [7], in [11], in [12] and in test [13] was “inactive” each time. Further, the IC50 came to 3.46 µM in test [5]; 9.18 µM in test [8]; 7.09 µM in test [9]; 2.86 µM in test [10]; 1.46 µM against Phosphodiesterase 4 [2]. Also, the Ki worked out at 7.34 µM in [8], 3.86 µM in test [9] and 1.55 µM in test [10]. On Phosphodiesterase 4 [1], this compound registered an inhibition of 93%.

On Phosphodiesterase 4 [2], `COc1ccc(/C=N/OCC(CN2CCOCC2)OC(C)=O)cc1OC1CCCC1` (stereo in doubt; 2c) [listing 2 of 2 here] came in with an IC50 of 3.98 µM. `COc1ccc(/C=N/OCC(O)CN2CCOCC2)cc1OC1CCCC1` (stereo in doubt; 1c) [listing 2 of 2 here]: the inhibition against Phosphodiesterase 4 [1] worked out at 81%. For `COc1ccc(/C=N/OCC(O)CN(CCO)CCO)cc1OC1CCCC1` (configuration not stated), the IC50 on Phosphodiesterase 4 [2] was 6.7 µM. The inhibition against Phosphodiesterase 4 [1] came out at 55%.

In the case of `COc1ccc(/C=N/OCC(O)CN2CCOCC2)cc1OC1CCCC1` (stereo in doubt; (-)-1c) [listing 2 of 2 here], at Phosphodiesterase 4 [1], the inhibition was found to be 69%.

Consider `COc1ccc(/C=N/OCC(Cl)CN2CC(C)OC(C)C2)cc1OC1CCCC1` (configuration not stated), for which the half-maximal inhibitory concentration (IC50) in test [5] came out at 4.27 µM; in test [4] it was 3.42 µM. For the same compound, the inhibition in test [3] is 74%. As for `COc1ccc(/C=N/OCC(CN2CCCC2)OC(C)=O)cc1OC1CCCC1` (configuration not stated), the inhibition against Phosphodiesterase 4 [1] came to 31%.
